The structures appear in SMILES notation. Active and inactive are the calls of the source. The calls are words filed in the database; no cut-off is given here.

What all share (format): functional, organism-based
Experiment [1] has as its system Influenza A virus. Put plainly: Antimicrobial activity against H274Y mutant oseltamivir-resistant influenza A virus (A/Yokohama/67/2006 (H1N1)) clone 11 infected in BALB/c mouse assessed as reduction in viral titer in lung at 0.080 mg/kg, itn administered 13 hrs post infection measured after 37 hrs post infection. More on the design: dose 0.08 mg/kg. The procedure, abridged: (§1)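 Female BALB/c mice (5–6 weeks) infected intranasally with clone 11, then given a single intranasal dose in saline at 13 hpi. Lungs from 3 mice per time point were homogenized in PBS with 0.4% BSA and centrifuged at 2,200 × g. Supernatants were titrated by MDCK plaque assay (agar overlay with 1 μg/ml trypsin, 2 days, crystal violet). Reported as log10 PFU/lungs, mean ± SD; detection limit 2.4.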

For experiment [2], the system named is Influenza A virus. Put plainly: Antimicrobial activity against H274Y mutant oseltamivir-resistant influenza A virus (A/Yokohama/67/2006 (H1N1)) clone 11 infected in BALB/c mouse assessed as reduction in viral titer in lung at 0.080 mg/kg, itn administered 13 hrs post infection measured after 61 hrs post infection. The arrangement: dose 0.08 mg/kg. In short, it runs like this:
as §1

The test system of experiment [3] is Influenza A virus. Put plainly: Antimicrobial activity against H274Y mutant oseltamivir-resistant influenza A virus (A/Yokohama/67/2006 (H1N1)) clone 11 infected in BALB/c mouse assessed as reduction in viral titer in lung at 0.080 mg/kg, itn administered 13 hrs post infection measured after 85 hrs post infection. The arrangement: dose 0.08 mg/kg. In short, it runs like this:
as §1

The test system of experiment [4] is Influenza A virus. Put plainly: Antimicrobial activity against H274Y mutant oseltamivir-resistant influenza A virus (A/Yokohama/67/2006 (H1N1)) clone 11 infected in BALB/c mouse assessed as reduction in viral titer in lung at 10 mg/kg, po administered 13 hrs post infection, qd measured after 61 hrs post infection. The arrangement: dose 10 mg/kg.
In experiment [5] the test system is Influenza A virus. Put plainly: Antimicrobial activity against H274Y mutant oseltamivir-resistant influenza A virus (A/Yokohama/67/2006 (H1N1)) clone 11 infected in BALB/c mouse assessed as reduction in viral titer in lung at 1.0 mg/kg, po administered 13 hrs post infection, qd measured after 61 hrs post infection. More on the design: dose 1 mg/kg.
Experiment [6] deals with Influenza A virus. In words: Antimicrobial activity against H274Y mutant oseltamivir-resistant influenza A virus (A/Yokohama/67/2006 (H1N1)) clone 11 infected in BALB/c mouse assessed as reduction in viral titer in lung at 1.0 mg/kg, po administered 13 hrs post infection, qd measured after 85 hrs post infection. More on the design: dose 1 mg/kg.
In experiment [7] the test system is Influenza A virus. Put plainly: Antimicrobial activity against H274Y mutant oseltamivir-resistant influenza A virus (A/Yokohama/67/2006 (H1N1)) clone 11 infected in BALB/c mouse assessed as reduction in viral titer in lung at 10 mg/kg, po administered 13 hrs post infection, qd measured after 85 hrs post infection. The arrangement: dose 10 mg/kg.
Experiment [8] concerns Influenza A virus. Put plainly: Antimicrobial activity against H274Y mutant oseltamivir-resistant influenza A virus (A/Yokohama/67/2006 (H1N1)) clone 11 infected in BALB/c mouse assessed as reduction in viral titer in lung at 1.0 mg/kg, po administered 13 hrs post infection, qd measured after 37 hrs post infection. More on the design: dose 1 mg/kg.
For experiment [9], the system named is Influenza A virus. Put plainly: Antimicrobial activity against H274Y mutant oseltamivir-resistant influenza A virus (A/Yokohama/67/2006 (H1N1)) clone 11 infected in BALB/c mouse assessed as reduction in viral titer in lung at 10 mg/kg, po administered 13 hrs post infection, qd measured after 37 hrs post infection. The arrangement: dose 10 mg/kg.

For the molecule `CCCCCCCC(=O)OC[C@@H](O)[C@@H](OC)[C@@H]1OC(C(=O)O)=C[C@H](NC(=N)N)[C@H]1NC(C)=O` [LANINAMIVIR OCTANOATE], the result in the experiment on Influenza A virus [1], in the experiment on Influenza A virus [2] and in the experiment with Influenza A virus [3] was Active.

Consider `CCOC(=O)C1=C[C@@H](OC(CC)CC)[C@H](NC(C)=O)[C@@H](N)C1.O=P(O)(O)O` [OSELTAMIVIR PHOSPHATE], for which the outcome in the experiment with Influenza A virus [4], with Influenza A virus [5], in the experiment with Influenza A virus [6], with Influenza A virus [7], in the experiment on Influenza A virus [8] and with Influenza A virus [9] was inactive.
